Experimental data taken from ChEMBL document CHEMBL4732121, “Imidazo[1,2-a]quinoxalines for melanoma treatment with original mechanism of action” (Eur J Med Chem, 2021).

Test system: A-375
Experiment: Antiproliferative activity against human A-375 cells assessed as reduction in cell viability measured after 96 hrs by MTT assay
Type: functional, cell-based
How it was run: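 A375 cells in RPMI-1640 with 10% heat-inactivated FBS, 2 mM L-glutamine and antibiotics, 37°C, 5% CO₂. Seeded at 5000 cells/well and attached overnight, then exposed to 10⁻⁵–3.2.10⁻⁹ M in 0.15% DMSO/medium for 96 h. MTT at 0.5 mg/ml final for 4 h, formazan dissolved in 10% SDS/0.01 M HCl, OD 570 nm. At least three experiments in triplicate; IC50 from sigmoidal dose–response curves.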

| IC50 (Homo sapiens, A-375, 96 h) | IC50 (a-375) | Compound |
| --- | --- | --- |
| 6910 nM |  | CNc1nc2cc(C(F)(F)F)ccc2n2c(-c3ccc(O)c(O)c3)cnc12 |
| 30 nM |  | CN(C)c1nc2ccccc2n2c(-c3ccc(O)c(O)c3)cnc12 |
| 5590 nM |  | NCCCNc1nc2ccccc2n2c(-c3ccc(O)c(O)c3)cnc12 |
| > 10000 nM |  | COc1ccc(-c2cnc3c(NCCCCCCNC(=O)OC(C)(C)C)nc4ccccc4n23)cc1OC |
| > 10000 nM |  | COc1ccc(-c2cnc3c(NCCNC(=O)OC(C)(C)C)nc4ccccc4n23)cc1OC |
| 2930 nM |  | COc1ccc(-c2cnc3c(OC)nc4ccccc4n23)cc1OC |
|  | 1700 nM | NCCNc1nc2ccccc2n2c(-c3ccc(O)c(O)c3)cnc12 [listing 1 of 2 here] |
| 2350 nM |  | CNc1nc2ccccc2n2c(Br)cnc12 |
| 199 nM |  | CNc1nc2cc(OC(F)(F)F)ccc2n2c(-c3ccc(O)c(O)c3)cnc12 |
| > 10000 nM |  | CNc1nccn2c(-c3ccc(OC)c(OC)c3)cnc12 |
| > 10000 nM |  | CNc1nc2ccccc2n2ccnc12 |
| > 10000 nM |  | COc1ccc(-c2cnc3c(N4CCN(C(=O)OC(C)(C)C)CC4)nc4ccccc4n23)cc1OC |
| 1280 nM |  | NCCNc1nc2ccccc2n2c(-c3ccc(O)c(O)c3)cnc12 [listing 2 of 2 here] |
| 60 nM |  | Nc1nc2ccccc2n2c(-c3ccc(O)c(O)c3)cnc12 |
